Test results as given in ChEMBL document CHEMBL1687878, “Synthesis and biological evaluation of substituted (thieno[2,3-d]pyrimidin-4-ylthio)carboxylic acids as inhibitors of human protein kinase CK2” (Eur J Med Chem, 2011).

How the values were obtained:
Casein kinase II = Casein kinase II (Homo sapiens, UniProt P19784+P67870+P68400); test: Inhibition of recombinant human CK2 activity assessed as [gamma-32P]ATP incorporation into substrate peptide after 20 mins in presence of 50 uM ATP; type: protein-complex assay
Sequence of Casein kinase II (P67870 whole entry): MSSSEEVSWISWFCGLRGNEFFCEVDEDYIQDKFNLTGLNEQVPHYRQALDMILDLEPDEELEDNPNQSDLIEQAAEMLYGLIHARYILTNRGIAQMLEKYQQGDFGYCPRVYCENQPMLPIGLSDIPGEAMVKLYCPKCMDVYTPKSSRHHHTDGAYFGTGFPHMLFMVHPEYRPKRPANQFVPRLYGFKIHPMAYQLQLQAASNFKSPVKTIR
Sequence of Casein kinase II (P68400 whole entry): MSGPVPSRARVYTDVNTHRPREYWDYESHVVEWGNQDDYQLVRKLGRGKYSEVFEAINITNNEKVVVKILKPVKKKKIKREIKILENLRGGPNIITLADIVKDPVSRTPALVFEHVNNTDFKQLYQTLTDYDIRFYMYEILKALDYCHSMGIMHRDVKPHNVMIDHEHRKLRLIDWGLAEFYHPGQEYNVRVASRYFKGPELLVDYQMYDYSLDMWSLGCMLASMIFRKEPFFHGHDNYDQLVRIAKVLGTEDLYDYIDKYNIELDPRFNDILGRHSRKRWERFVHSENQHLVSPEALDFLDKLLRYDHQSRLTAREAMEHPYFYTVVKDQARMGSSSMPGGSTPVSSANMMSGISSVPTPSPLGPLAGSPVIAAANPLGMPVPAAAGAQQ
Sequence of Casein kinase II (P19784 whole entry): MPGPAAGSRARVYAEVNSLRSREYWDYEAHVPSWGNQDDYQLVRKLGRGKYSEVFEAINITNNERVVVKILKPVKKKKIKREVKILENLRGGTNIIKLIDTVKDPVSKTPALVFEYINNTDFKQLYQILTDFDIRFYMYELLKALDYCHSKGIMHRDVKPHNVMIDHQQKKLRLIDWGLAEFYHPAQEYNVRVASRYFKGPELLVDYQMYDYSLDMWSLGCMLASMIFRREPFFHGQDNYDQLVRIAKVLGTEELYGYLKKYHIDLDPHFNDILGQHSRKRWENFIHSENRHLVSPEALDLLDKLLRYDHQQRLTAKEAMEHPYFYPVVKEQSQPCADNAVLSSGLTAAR
Outline: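 Radiometric assay with 10 units of recombinant human CK2 in 20 mM Tris-HCl pH 7.5, 50 mM KCl, 10 mM MgCl2. It used 50 µM ATP plus γ-32P ATP (specific activity 100 µCi/µM) and serially diluted inhibitor, run 20 min at 30 °C. The reaction was stopped with 10% phosphoric acid, spotted on phosphocellulose paper, washed with 1% phosphoric acid and Cherenkov-counted. Percent inhibition was taken relative to the DMSO no-inhibitor control, and IC50 was derived from the dilution series.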

[1] = molecular target: Fibroblast growth factor receptor 1 (Homo sapiens) (UniProt P11362); test: Inhibition of recombinant human FGFR1 kinase assessed as residual activity at 10 uM in presence of 100 uM ATP
Sequence of Fibroblast growth factor receptor 1 (Homo sapiens) (P11362 22-822 limits assumed): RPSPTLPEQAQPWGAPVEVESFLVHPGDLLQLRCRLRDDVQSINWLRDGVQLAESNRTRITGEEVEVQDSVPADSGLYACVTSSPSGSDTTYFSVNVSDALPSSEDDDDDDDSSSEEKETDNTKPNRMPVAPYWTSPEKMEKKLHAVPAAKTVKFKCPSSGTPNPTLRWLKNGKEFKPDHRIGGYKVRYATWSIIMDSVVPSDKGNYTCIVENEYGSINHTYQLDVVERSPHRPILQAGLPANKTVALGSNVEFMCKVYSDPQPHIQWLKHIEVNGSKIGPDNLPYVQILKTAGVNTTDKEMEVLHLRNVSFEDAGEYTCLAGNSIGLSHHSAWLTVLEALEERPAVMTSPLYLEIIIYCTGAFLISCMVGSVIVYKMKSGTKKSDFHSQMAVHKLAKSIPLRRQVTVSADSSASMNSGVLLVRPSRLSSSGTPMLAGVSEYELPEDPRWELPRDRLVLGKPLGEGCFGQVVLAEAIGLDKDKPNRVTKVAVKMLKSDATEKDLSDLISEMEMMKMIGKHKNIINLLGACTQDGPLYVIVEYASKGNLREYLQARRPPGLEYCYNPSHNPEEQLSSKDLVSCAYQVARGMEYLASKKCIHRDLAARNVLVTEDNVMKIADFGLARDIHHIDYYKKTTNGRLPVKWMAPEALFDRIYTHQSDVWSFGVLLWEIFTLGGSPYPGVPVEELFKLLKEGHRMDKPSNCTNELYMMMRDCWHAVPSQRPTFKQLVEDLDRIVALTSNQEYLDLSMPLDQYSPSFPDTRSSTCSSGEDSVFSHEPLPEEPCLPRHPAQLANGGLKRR
Outline: (§1)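 Inhibitor was tested at 10 µM with a final ATP of 100 µM. Residual activity is expressed as a percentage of the control without inhibitor.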

[2] = molecular target: Hepatocyte growth factor receptor (Homo sapiens) (UniProt P08581); test: Inhibition of recombinant human Met kinase assessed as residual activity at 10 uM in presence of 100 uM ATP; outline: as §1
Sequence of Hepatocyte growth factor receptor (Homo sapiens) (P08581 whole entry): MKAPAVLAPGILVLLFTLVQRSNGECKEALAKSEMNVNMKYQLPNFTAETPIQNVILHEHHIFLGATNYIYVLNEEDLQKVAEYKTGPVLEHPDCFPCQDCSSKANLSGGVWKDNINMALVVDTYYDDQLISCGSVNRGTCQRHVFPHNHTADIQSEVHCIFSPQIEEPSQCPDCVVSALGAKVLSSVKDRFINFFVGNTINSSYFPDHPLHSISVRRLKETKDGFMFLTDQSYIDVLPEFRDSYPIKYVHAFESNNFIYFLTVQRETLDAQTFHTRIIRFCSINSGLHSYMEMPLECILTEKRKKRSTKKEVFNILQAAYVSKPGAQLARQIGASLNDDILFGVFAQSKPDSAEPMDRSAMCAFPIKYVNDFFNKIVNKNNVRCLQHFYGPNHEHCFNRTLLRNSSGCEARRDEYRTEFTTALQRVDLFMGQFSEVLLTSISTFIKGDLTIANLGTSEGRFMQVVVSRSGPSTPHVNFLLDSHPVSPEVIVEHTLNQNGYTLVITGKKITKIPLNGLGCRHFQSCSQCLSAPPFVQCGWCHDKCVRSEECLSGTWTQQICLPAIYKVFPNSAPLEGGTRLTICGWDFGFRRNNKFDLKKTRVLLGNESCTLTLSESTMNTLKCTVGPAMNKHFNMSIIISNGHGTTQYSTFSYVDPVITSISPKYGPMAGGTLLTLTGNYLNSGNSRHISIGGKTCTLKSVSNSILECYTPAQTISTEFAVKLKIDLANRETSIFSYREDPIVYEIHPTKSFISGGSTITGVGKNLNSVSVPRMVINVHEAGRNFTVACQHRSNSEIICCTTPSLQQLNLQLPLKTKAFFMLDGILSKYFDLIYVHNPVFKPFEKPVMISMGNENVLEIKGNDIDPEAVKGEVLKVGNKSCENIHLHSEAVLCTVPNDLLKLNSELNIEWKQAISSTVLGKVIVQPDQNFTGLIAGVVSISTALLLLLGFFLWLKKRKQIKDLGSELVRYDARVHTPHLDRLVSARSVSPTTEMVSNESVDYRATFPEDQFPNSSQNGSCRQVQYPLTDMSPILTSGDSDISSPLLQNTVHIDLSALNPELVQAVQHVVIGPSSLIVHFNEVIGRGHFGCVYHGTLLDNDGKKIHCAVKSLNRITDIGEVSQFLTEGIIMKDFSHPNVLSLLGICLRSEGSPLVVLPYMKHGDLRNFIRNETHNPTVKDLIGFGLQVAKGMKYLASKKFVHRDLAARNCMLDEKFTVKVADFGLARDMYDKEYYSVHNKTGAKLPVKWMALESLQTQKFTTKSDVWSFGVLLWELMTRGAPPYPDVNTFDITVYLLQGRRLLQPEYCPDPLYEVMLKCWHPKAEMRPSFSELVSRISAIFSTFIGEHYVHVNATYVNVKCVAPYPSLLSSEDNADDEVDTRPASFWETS

[3] = molecular target: T1, Aurora kinase A (Homo sapiens) (UniProt O14965); test: Inhibition of recombinant human Aurora A kinase assessed as residual activity at 10 uM in presence of 100 uM ATP; outline: as §1
T1 sequence (whole entry): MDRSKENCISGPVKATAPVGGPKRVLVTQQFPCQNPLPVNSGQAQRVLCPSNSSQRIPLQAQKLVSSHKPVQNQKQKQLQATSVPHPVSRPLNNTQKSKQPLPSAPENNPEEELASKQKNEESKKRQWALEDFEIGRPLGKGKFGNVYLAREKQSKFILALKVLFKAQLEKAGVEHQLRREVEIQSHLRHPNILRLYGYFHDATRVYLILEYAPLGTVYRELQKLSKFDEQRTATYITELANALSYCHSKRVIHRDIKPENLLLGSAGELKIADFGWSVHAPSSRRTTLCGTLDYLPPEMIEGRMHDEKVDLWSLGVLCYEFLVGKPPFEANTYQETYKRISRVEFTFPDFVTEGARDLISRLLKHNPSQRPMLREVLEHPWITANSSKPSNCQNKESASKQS

[4] = molecular target: T2, Mitogen-activated protein kinase kinase kinase 5 (Homo sapiens) (UniProt Q99683); test: Inhibition of recombinant human Ask1 kinase assessed as residual activity at 10 uM in presence of 100 uM ATP; outline: as §1
T2 sequence (whole entry): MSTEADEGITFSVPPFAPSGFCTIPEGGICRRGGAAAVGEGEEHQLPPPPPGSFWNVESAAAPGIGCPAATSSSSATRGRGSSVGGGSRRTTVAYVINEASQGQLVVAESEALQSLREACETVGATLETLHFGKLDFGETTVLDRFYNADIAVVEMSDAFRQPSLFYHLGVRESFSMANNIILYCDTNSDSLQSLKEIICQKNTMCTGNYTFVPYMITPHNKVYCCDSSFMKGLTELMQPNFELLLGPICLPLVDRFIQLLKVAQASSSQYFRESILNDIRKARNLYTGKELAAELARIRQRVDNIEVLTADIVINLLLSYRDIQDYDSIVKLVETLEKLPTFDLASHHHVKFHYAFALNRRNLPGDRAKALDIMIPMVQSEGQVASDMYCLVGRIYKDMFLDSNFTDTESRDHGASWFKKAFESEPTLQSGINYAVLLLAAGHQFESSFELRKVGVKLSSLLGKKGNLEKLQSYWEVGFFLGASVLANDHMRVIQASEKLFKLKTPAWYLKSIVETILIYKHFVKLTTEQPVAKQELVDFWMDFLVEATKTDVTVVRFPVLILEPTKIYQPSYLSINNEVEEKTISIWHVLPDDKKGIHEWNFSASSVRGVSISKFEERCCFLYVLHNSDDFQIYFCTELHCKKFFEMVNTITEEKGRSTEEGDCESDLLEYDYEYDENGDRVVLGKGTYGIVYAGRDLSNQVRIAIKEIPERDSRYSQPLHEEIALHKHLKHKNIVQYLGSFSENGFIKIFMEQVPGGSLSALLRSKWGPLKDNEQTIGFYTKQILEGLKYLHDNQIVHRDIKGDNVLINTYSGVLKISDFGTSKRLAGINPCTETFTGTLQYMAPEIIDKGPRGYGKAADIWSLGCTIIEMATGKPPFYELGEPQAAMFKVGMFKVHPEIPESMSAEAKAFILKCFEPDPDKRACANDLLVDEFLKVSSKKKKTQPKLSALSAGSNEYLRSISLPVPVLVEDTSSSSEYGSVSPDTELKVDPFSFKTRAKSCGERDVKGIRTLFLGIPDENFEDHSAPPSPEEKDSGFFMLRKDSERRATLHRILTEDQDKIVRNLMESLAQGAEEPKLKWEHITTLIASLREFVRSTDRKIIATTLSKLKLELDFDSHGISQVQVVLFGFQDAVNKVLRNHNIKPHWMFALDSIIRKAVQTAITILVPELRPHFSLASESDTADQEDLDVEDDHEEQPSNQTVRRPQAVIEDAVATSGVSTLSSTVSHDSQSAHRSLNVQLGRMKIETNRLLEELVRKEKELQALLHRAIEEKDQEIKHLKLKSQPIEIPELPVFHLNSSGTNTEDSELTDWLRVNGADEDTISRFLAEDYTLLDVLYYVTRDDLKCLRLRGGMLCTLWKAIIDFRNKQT

[5] = molecular target: Angiopoietin-1 receptor (Homo sapiens) (UniProt Q02763); test: Inhibition of recombinant human Tie2 kinase assessed as residual activity at 10 uM in presence of 100 uM ATP; outline: as §1
Sequence of Angiopoietin-1 receptor (Homo sapiens) (Q02763 whole entry): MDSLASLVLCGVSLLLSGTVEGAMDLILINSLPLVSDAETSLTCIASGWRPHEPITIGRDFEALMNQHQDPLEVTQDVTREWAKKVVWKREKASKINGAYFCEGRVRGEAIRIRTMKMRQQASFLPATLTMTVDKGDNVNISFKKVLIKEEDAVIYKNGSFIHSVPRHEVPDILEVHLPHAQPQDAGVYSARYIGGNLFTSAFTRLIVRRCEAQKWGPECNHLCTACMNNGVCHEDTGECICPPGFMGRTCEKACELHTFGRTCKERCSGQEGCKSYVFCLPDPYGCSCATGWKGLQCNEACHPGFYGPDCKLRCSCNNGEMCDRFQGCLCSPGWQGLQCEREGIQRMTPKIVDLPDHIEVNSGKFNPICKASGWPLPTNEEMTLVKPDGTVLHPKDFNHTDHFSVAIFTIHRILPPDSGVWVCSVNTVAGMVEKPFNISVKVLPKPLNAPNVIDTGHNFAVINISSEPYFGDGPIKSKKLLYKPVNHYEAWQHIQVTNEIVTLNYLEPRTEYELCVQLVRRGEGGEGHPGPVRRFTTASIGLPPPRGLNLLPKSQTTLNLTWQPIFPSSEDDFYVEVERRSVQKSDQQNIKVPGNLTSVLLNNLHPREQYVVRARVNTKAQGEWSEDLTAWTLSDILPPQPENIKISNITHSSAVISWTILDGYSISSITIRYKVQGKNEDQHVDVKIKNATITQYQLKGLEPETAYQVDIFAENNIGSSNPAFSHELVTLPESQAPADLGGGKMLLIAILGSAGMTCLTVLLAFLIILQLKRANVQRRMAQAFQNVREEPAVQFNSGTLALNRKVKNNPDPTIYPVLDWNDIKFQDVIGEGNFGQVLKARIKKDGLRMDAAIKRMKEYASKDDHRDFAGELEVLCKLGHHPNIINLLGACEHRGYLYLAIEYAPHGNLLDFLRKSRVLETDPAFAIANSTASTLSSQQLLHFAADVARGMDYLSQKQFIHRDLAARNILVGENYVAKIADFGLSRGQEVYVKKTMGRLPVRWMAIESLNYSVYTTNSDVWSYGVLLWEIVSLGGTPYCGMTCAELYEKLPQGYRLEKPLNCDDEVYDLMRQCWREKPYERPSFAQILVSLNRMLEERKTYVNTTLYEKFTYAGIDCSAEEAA

[6] = molecular target: Rho-associated protein kinase 1 (Homo sapiens) (UniProt Q13464); test: Inhibition of recombinant human Rock1 kinase assessed as residual activity at 10 uM in presence of 100 uM ATP; outline: as §1
[7] = molecular target: Mitogen-activated protein kinase 10 (Homo sapiens) (UniProt P53779); test: Inhibition of recombinant human Jnk3 kinase assessed as residual activity at 10 uM in presence of 100 uM ATP; outline: as §1
Sequence of Mitogen-activated protein kinase 10 (Homo sapiens) (P53779 whole entry): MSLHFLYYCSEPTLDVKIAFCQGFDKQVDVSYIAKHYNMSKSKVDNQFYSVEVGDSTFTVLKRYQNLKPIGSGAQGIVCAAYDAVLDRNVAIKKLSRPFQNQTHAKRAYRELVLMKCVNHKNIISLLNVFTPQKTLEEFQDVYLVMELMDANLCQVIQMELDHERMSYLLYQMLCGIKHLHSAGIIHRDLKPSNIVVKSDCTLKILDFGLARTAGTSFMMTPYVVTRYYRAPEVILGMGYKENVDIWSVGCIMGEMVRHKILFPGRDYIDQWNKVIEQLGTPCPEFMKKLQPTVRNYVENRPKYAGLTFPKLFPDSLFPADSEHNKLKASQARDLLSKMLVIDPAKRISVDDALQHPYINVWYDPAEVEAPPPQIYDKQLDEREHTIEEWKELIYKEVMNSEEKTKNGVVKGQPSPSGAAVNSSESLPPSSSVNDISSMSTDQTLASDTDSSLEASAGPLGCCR

[8] = molecular target: Casein kinase II (Homo sapiens) (UniProt P67870+P68400+P19784); test: Inhibition of recombinant human CK2 kinase assessed as residual activity at 10 uM in presence of 100 uM ATP; type: protein-complex assay
Outline: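 CK2 residual activity was measured with 10 µM inhibitor and a final ATP of 100 µM. It is expressed as a percentage of the no-inhibitor control.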

[9] = Competitive inhibition of recombinant human CK2 activity by Lineweaver-Burk plot analysis

| SMILES | IC50 (Casein kinase II) [µM] | also measured |
| --- | --- | --- |
| O=C(O)CCSc1ncnc2scc(-c3ccc(Cl)cc3)c12 | 0.175 |  |
| CC1CCc2c(sc3ncnc(SC(C)C(=O)O)c23)C1 (stereo not given) | 20 |  |
| CC(Sc1ncnc2scc(-c3ccccc3)c12)C(=O)O (stereo not given) | 23 |  |
| CCC(Sc1ncnc2scc(-c3ccc(C)cc3)c12)C(=O)O (stereo not given) | > 33 |  |
| CCC(Sc1ncnc2scc(-c3ccc(Cl)cc3)c12)C(=O)O (stereo not given) | > 33 |  |
| Cc1sc2ncnc(SCC(=O)O)c2c1C | 17.8 |  |
| Cc1ccc(-c2csc3ncnc(SCCC(=O)O)c23)cc1 | 0.1 | Activity [1]: 92%; Activity [2]: 114%; Activity [3]: 23%; Activity [4]: 92%; Activity [5]: 70%; Activity [6]: 126%; Activity [7]: 104%; Activity [8]: 0.72%; Ki [9]: 0.04 µM |
| Cc1cc2c(SCCC(=O)O)ncnc2s1 | 7 |  |
| O=C(O)CSc1ncnc2sc(-c3ccccc3)cc12 | 1.25 |  |
| CC1CCc2c(sc3ncnc(SCC(=O)O)c23)C1 (stereo not given) | 1.78 |  |
| Cc1cc2c(SCC(=O)O)ncnc2s1 | 4 |  |
| Cc1nc(SCCC(=O)O)c2c3c(sc2n1)CCCC3 | 15.8 |  |
| O=C(O)CCCSc1ncnc2sc3c(c12)CCCC3 | > 33 |  |
| O=C(O)CSc1ncnc2scc(-c3ccc(Cl)cc3)c12 | 32 |  |
| Cc1sc2ncnc(SCC(=O)O)c2c1-c1ccccc1 | > 33 |  |
| Cc1ccc(-c2csc3ncnc(SCCC(=O)O)c23)cc1C | 0.175 |  |
| CCOc1ccc(-c2csc3ncnc(SCCC(=O)O)c23)cc1 | 0.125 | Activity [1]: 99%; Activity [2]: 115%; Activity [3]: 48%; Activity [4]: 100%; Activity [5]: 76%; Activity [6]: 115%; Activity [7]: 94%; Activity [8]: 0.86% |
| O=C(O)CSc1ncnc2scc(-c3ccc(Br)cc3)c12 | 14 |  |
| CCC(Sc1ncnc2sc3c(c12)CCCC3)C(=O)O (stereo not given) | > 33 |  |
| O=C(O)CSc1ncnc2scc(-c3ccccc3)c12 | 30 |  |
| Cc1sc2ncnc(SCCC(=O)O)c2c1C | 11.3 |  |
| Cc1sc2ncnc(SC(C)C(=O)O)c2c1C (stereo not given) | > 33 |  |
| Cc1sc2ncnc(SCc3cccc(C(=O)O)c3)c2c1C | 17.8 |  |
| O=C(O)c1ccc(CSc2ncnc3sc4c(c23)CCCC4)cc1 | > 33 |  |
| O=C(O)CCSc1ncnc2scc(-c3ccc(F)cc3)c12 | 1.2 |  |
| CC(Sc1ncnc2sc3c(c12)CCCC3)C(=O)O (stereo not given) | 17 |  |
| Cc1ccc(-c2csc3ncnc(SC(C)C(=O)O)c23)cc1 (stereo not given) | 31 |  |
| Cc1nc(SCCC(=O)O)c2cc(-c3ccccc3)sc2n1 | 3.5 |  |
